{"data": "Measured values from different studies", "target": "Phosphatidylinositol 4-kinase beta (PI4KB, Homo sapiens, UniProt Q9UBF8)"}
{"SMILES": "CC(C)CC(=O)N1CCc2nc(-c3ccc(Br)cc3)nc(N(C)Cc3ccccc3)c2C1", "test": "cell-free assay, competition with immobilised ligand", "setting": "0.1 µM", "remaining binding [%]": 100}
{"SMILES": "O=C(c1ccc(Nc2nccc(-c3cc4ccccc4s3)n2)cc1)N1CCC(N2CCCC2)CC1", "test": "binding, competition with immobilised ligand", "setting": "1 µM", "remaining binding [%]": 58}
{"SMILES": "Cc1c(C(=O)O)cc(-c2ccc(C3CCNCC3)cc2)c2ccc(-c3ccc(C(F)(F)F)cc3)cc12", "test": "cell-free assay, competition with immobilised ligand", "setting": "1 µM", "remaining binding [%]": 100}
{"SMILES": "c1cnn2ncc(-c3ccnc(N4CCC45COC5)n3)c2c1", "test": "binding", "setting": "1 µM", "remaining binding [%]": 12}
{"SMILES": "COCCOc1nc(-c2ccc(Cl)nc2)nc2c1CN(C(=O)c1ncn3ccccc13)CC2", "test": "cell-free assay, competition with immobilised ligand", "setting": "0.1 µM", "remaining binding [%]": 100}
{"SMILES": "N[C@H]1CCN(c2nccc(-c3cnn4ncccc34)n2)C1", "test": "binding", "setting": "1 µM", "remaining binding [%]": 100}
{"SMILES": "O=C(c1ccc(Nc2ncc(Cl)c(-c3cc4ccccc4s3)n2)cc1)N1CCC(N2CCCC2)CC1", "test": "binding, competition with immobilised ligand", "setting": "1 µM", "remaining binding [%]": 76}
{"SMILES": "O=C(Nc1c[nH]nc1C(=O)NC1CCNCC1)c1cc(F)cc(F)c1", "test": "binding, competition with immobilised ligand", "setting": "1 µM", "remaining binding [%]": 100}
{"SMILES": "CN(C)C(=O)Cn1cc(-c2nc([C@@](C)(c3ccc(-c4cnc(N)nc4)cc3)C3CC3)no2)cn1", "test": "cell-free assay, competition with immobilised ligand", "setting": "1 µM", "remaining binding [%]": 92}
{"SMILES": "Cc1cnn2ncc(-c3ccnc(N(C)C)n3)c2c1", "test": "binding", "setting": "1 µM", "remaining binding [%]": 56}
{"SMILES": "CCN1CCN(Cc2ccc(C(=O)Nc3ccc(C)c(Oc4ccc5c(c4)CC(=O)N5)c3)cc2C(F)(F)F)CC1", "test": "binding, competition with immobilised ligand", "setting": "1 µM", "remaining binding [%]": 100}
{"SMILES": "FC(F)(F)Oc1cccc(-c2cnc3ccc(-c4ccncc4)nn23)c1", "test": "binding, competition with immobilised ligand", "setting": "5 µM", "remaining binding [%]": 0.05}
{"SMILES": "O=C(N1CCS(=O)(=O)CC1)N1C[C@H](c2ccc(OC(F)(F)F)cc2)C[C@H](c2nc(C3CC3)no2)C1", "test": "cell-free assay, competition with immobilised ligand", "setting": "1 µM", "remaining binding [%]": 100}
{"SMILES": "C[C@@H]1CCN(c2nccc(-c3cnn4ncccc34)n2)C1", "test": "binding", "setting": "1 µM", "remaining binding [%]": 20}
{"SMILES": "CNC(=O)Nc1ccc2c(c1)[C@@]1(CC2)OC(=O)N(CC(=O)N(Cc2ccc(F)cc2)[C@@H](C)C(F)(F)F)C1=O", "test": "cell-free assay, competition with immobilised ligand", "setting": "1 µM", "remaining binding [%]": 71}
{"SMILES": "Cc1cnc(Nc2ccc(C(=O)N3CCC(N4CCCC4)CC3)cc2)nc1-c1cc2ccccc2s1", "test": "binding, competition with immobilised ligand", "setting": "1 µM", "remaining binding [%]": 77}
{"SMILES": "COc1ccnn2ncc(-c3ccnc(N(C)C)n3)c12", "test": "binding", "setting": "1 µM", "remaining binding [%]": 65}
{"SMILES": "CCOC(=O)c1cc2cc(-c3cc(C(=O)NCc4ccc(C(=O)O)cc4)nn3C)ccc2[nH]1", "test": "cell-free assay, competition with immobilised ligand", "setting": "0.1 µM", "remaining binding [%]": 79}
{"SMILES": "c1cncc(-c2cccc(Nc3nccc(NC4CCCCC4)n3)c2)c1", "test": "binding, competition with immobilised ligand", "setting": "10 µM", "remaining binding [%]": 1.1}
{"SMILES": "Nc1ncc2c(n1)-c1c([nH]c3ccc(C#CC4CC4)cc13)CCCC2", "test": "binding, competition with immobilised ligand", "setting": "1 µM", "remaining binding [%]": 100}
{"SMILES": "CN(C)c1nccc(-c2cnc3ncccn23)n1", "test": "binding", "setting": "1 µM", "remaining binding [%]": 79}
{"SMILES": "COc1cnc(Nc2cccc(S(N)(=O)=O)c2)nc1N1CCN(c2ccccc2)CC1", "test": "binding, competition with immobilised ligand", "setting": "1 µM", "remaining binding [%]": 53}
